Data: article PMC6260118 (Thrombosis and Haemostasis, 2017)
Read-outs that look alike come from different tables or passages of the source.

What was measured:
[1] = Pharmacokinetics of ciraparantag and metabolite BAP in serum/plasma and urine; format: in vivo, human; settings: for dose proportionality of pharmacokinetics: based on Cmax and t½, 5-300 mg
Outline: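 Healthy non-smoking adults aged 18–65 received single escalating doses of test compound from 5 to 300 mg. Each dose was a sterile aqueous solution given by slow IV injection into an indwelling catheter, alone and, after at least four days' washout, about 3 h after oral edoxaban 60 mg. Parent compound and its piperazine metabolite were measured in serum/plasma and in urine pooled over the first 24 h.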

[2] = tested on: edoxaban-induced anticoagulation; assay: Whole blood point-of-care prothrombin time; format: in vivo, human; settings: within cohorts and across escalating dose cohorts
Outline: (§1)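 Whole blood was tested serially by point-of-care prothrombin time and by thromboelastography reaction time. Subjects were healthy volunteers in escalating-dose cohorts of 8 active and 2 placebo. They received single slow IV test compound or saline about 3 h after a single 60 mg oral dose of edoxaban.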

[3] = tested on: edoxaban-induced anticoagulation; assay: Thromboelastography reaction time; format: in vivo, human; settings: within cohorts and across escalating dose cohorts
Outline: as §1

clot fibrin = format: in vivo, human
[4] = cited from earlier work
[5] = Phase I safety and tolerability, adverse events; format: in vivo, human
Outline: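 The trial was a randomised, double-blind, placebo-controlled phase I study with eight cohorts of 10 healthy subjects each, randomised 8:2 to test compound or saline. Single IV doses were given alone and then about 3 h after edoxaban 60 mg orally. Safety was assessed in everyone dosed at least once: adverse events, vital signs, pulse oximetry, ECGs, clinical laboratory tests, fecal occult blood and concomitant medications. Treatment-emergent events were those starting on or after dosing.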

plasma proteins = settings: cited from earlier work
[6] = tested on: anticoagulant-induced bleeding; settings: pre-clinical animal models of anticoagulant-induced bleeding; cited from earlier work
[7] = tested on: hepatic cytochrome enzymes or membrane transporters; settings: cited from earlier work
[8] = tested on: edoxaban-induced anticoagulation; assay: Whole blood clotting time; format: in vivo, human
Outline: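 Native whole blood was tested in glass tubes with no activator or anticoagulant, three tubes of 0.5 ml each. Clotting time was read by tilt-tube visual inspection. Testing began in Period 2 of the 50 mg cohort and continued in all later cohorts, and the 25 mg cohort was repeated with it. IV test compound or saline was given about 3 h after edoxaban 60 mg orally, with follow-up to 24 h. Groups were compared by ANOVA with Tukey HSD, p<0.05.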

[9] = ciraparantag arm N=66, number (% of subjects)
[10] = single IV dose 100 to 300 mg following edoxaban 60 mg

With `NCCCN1CCN(CCCN)CC1` [BAP, 1,4-bis(3-aminopropyl)-piperazine] as the compound, how does the “dose proportionality of pharmacokinetics” value [1] read?
Its value is “dose-proportional pharmacokinetics”.

Which “change in mean PoC-PT” value [2] does the source give for `N=C(N)NCCC[C@H](N)C(=O)NCCCN1CCN(CCCNC(=O)[C@@H](N)CCCNC(=N)N)CC1` [ciraparantag] here?
The value was “no change over time”.

And the “change in mean TEG-R” value [3]?
Its value is “no change over time”.

And the mean fibrin diameter (clot fibrin; 25 mg ciraparantag after edoxaban 60 mg, partial reversal)?
The mean fibrin diameter was ~200 nm.

And the mean fibrin diameter (clot fibrin; 100 mg ciraparantag after edoxaban 60 mg, full reversal)?
The mean fibrin diameter was ~250 nm.

What about the mean fibrin diameter (clot fibrin; 300 mg ciraparantag after edoxaban 60 mg, full reversal) of the same compound?
Its mean fibrin diameter is ~250 nm.

And the “time to restoration of fibrin strands to baseline levels” value (clot fibrin; single i.v. dose of 100 mg ciraparantag after edoxaban)?
The value was ≤ 30 min.

What about the “binding to a selected spectrum of cardiovascular and antiepileptic drugs” value [4] of the same compound?
The value was “no binding”.

And the binding to anticoagulants ([4]; non-covalent hydrogen bonding and charge-charge interactions)?
Its binding to anticoagulants is “binds similarly to the new oral Xa inhibitors, edoxaban, rivaroxaban and apixaban, and to the oral thrombin inhibitor, dabigatran, but not to argatroban or warfarin”.

And the “Number of subjects who died” value ([5]; ciraparantag arm N=66)?
The value was 0.

And the “Number of subjects with SAE” value ([5]; ciraparantag arm N=66)?
Its value is 0.

What about the “Number of AEs” value ([5]; ciraparantag arm N=66, all single IV doses, Periods 1 and 2) of the same compound?
Its value is 204.

And the “Number of AEs per subject: 0” value [5, 9]?
Its value is 17 (25.8 %).

And the “Number of AEs per subject: 1” value [5, 9]?
The value was 10 (15.2 %).

And the “Number of AEs per subject: 2–3” value [5, 9]?
Its value is 16 (24.2 %).

What about the “Number of AEs per subject: 4–5” value [5, 9] of the same compound?
The value was 9 (13.6 %).

What about the “Number of AEs per subject: >5” value [5, 9] of the same compound?
The value was 14 (21.2 %).

And the “Number of subjects with AE” value [5, 9]?
The value was 49 (74.2 %).

And the “Number of subjects with AE related to Ciraparantag/Placebo” value [5, 9]?
Its value is 36 (54.5 %).

And the “Number of subjects with AE related to edoxaban” value [5, 9]?
Its value is 5 (7.6 %).

What about the “Number of subjects with AE related to study drug” value [5, 9] of the same compound?
The value was 38 (57.6 %).

And the “Number of subjects with TEAE” value [5, 9]?
Its value is 49 (74.2 %).

What about the “Changes in blood counts, blood chemistries (electrolytes, bilirubin, hepatic enzymes) or electrocardiograms” value ([5]; healthy subjects, single IV doses 5-300 mg) of the same compound?
Its value is “no significant changes”.

And the “binding to plasma proteins” value (plasma proteins)?
Its value is “no significant binding”.

And the blood loss [6]?
The blood loss was “reduces blood loss to baseline levels”.

And the “interaction with hepatic cytochrome enzymes or membrane transporters” value [7]?
The value was “does not interact substantially”.

And the “dose proportionality of pharmacokinetics” value [1]?
The value was “dose-proportional pharmacokinetics”.

What about the main elimination route ([1]; healthy subjects) of the same compound?
The main elimination route was “Renal excretion of ciraparantag metabolite”.

And the half-life ([1]; human, serum, iv, 5 mg)?
Its half-life is ~12 min.

What about the Cmax ([1]; human, serum, iv, 300 mg) of the same compound?
Its Cmax is ~10600 ng/mL.

What about the “reversal of edoxaban-induced anticoagulation (WBCT) within 10 min” value ([8]; 50 mg ciraparantag IV after edoxaban 60 mg) of the same compound?
The value was “Significant reversal”.

What about the “reversal of edoxaban-induced anticoagulation (WBCT)” value ([8]; 100–300 mg ciraparantag IV (Cohorts 5 to 7) after edoxaban 60 mg) of the same compound?
The value was “essentially full reversal”.

What about the “effect on WBCT” value ([8]; ciraparantag in the absence of edoxaban) of the same compound?
Its value is “no effect”.

What about the “duration of reversal of anticoagulation” value [8, 10] of the same compound?
Its value is “at least 24 hours”.

And the “time to full reversal of anticoagulation” value [8, 10]?
The value was ≤ 10 min.

And the anticoagulation above baseline ([8]; within 30 min of injection, after therapeutic dose of edoxaban)?
The anticoagulation above baseline was “less than 10%”.

For `CN1CCc2nc(C(=O)N[C@@H]3C[C@@H](C(=O)N(C)C)CC[C@@H]3NC(=O)C(=O)Nc3ccc(Cl)cn3)sc2C1` [edoxaban, reference compound], which mean fibrin diameter (clot fibrin; edoxaban anticoagulation without reversal, native state ∼250 nm) is on record?
Its mean fibrin diameter is ~125 nm.

What about the “effect on WBCT” value ([8]; edoxaban 60 mg oral) of the same compound?
The value was “significant elevation”.
